Source: ChEMBL document CHEMBL1135742, “Modification of the structure of a metallopeptide: synthesis and biological evaluation of (111)In-labeled DOTA-conjugated rhenium-cyclized alpha-MSH analogues” (J Med Chem, 2002)

Tests used:
Type in all cases: functional, organism-based
Mus musculus [1] = species on record: Mus musculus; test: Radioactivity uptake in the tumor was expressed as a percentage of the injected radioactive dose per gram of tissue (% ID/g) in B16/F1 Murine Melanoma-Bearing C57 Mice at 2 h
Summary of the method: (§1)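 C57 BL/6 female mice (7–8 weeks) carried B16/F1 tumours from 1×10^6 cells given s.c. in the right flank; tumours were ~500 mg at 9–10 days. Each mouse received […] of HPLC-purified, neutralized 111In-DOTA peptide via the tail vein. Mice were killed at 0.5, 2, 4 or 24 h pi. Tissues were weighed and γ-counted, expressed as % ID/g; ratios were tumor/tissue % ID/g.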

Mus musculus [2] = species on record: Mus musculus; test: Uptake Ratio of Tumor/muscle (each in % ID/g) in B16/F1 Murine Melanoma-Bearing C57 Mice at 4 h; conditions: Muscle tissue
Summary of the method: (§2)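 Female C57 BL/6 mice, 7–8 weeks old, carried subcutaneous right-flank B16/F1 tumors from 1×10^6 cells and were used 9–10 days later at ~500 mg tumor weight. Each received […] of HPLC-purified, pH-neutralized ¹¹¹In-DOTA peptide by tail vein. Tumor and organs were excised at the stated time, weighed and γ-counted. Each tissue was taken as % ID/g, and tumor/normal-tissue ratios were formed from these values.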

Mus musculus [3] = species on record: Mus musculus; test: Radioactivity uptake in the kidneys was expressed as a percentage of the injected radioactive dose per gram of tissue (% ID/g) in B16/F1 Murine Melanoma-Bearing C57 Mice at 0.5 h; conditions: Kidney; summary of the method: as §1
Mus musculus [4] = species on record: Mus musculus; test: Radioactivity uptake in the heart was expressed as a percentage of the injected radioactive dose per gram of tissue (% ID/g) in B16/F1 Murine Melanoma-Bearing C57 Mice at 24 h; summary of the method: as §1
Mus musculus [5] = species on record: Mus musculus; test: Radioactivity uptake in the kidneys was expressed as a percentage of the injected radioactive dose per gram of tissue (% ID/g) in B16/F1 Murine Melanoma-Bearing C57 Mice at 4 h; conditions: Kidney; summary of the method: as §1
Mus musculus [6] = species on record: Mus musculus; test: Radioactivity uptake in the tumor was expressed as a percentage of the injected radioactive dose per gram of tissue (% ID/g) in B16/F1 Murine Melanoma-Bearing C57 Mice at 4 h; summary of the method: as §1
Mus musculus [7] = species on record: Mus musculus; test: Radioactivity uptake in the pancreas was expressed as a percentage of the injected radioactive dose per gram of tissue (% ID/g) in B16/F1 Murine Melanoma-Bearing C57 Mice at 24 h; summary of the method: as §1
Mus musculus [8] = species on record: Mus musculus; test: Radioactivity uptake in the liver was expressed as a percentage of the injected radioactive dose per gram of tissue (% ID/g) in B16/F1 Murine Melanoma-Bearing C57 Mice at 4 h; summary of the method: as §1
Mus musculus [9] = species on record: Mus musculus; test: Radioactivity uptake in the pancreas was expressed as a percentage of the injected radioactive dose per gram of tissue (% ID/g) in B16/F1 Murine Melanoma-Bearing C57 Mice at 4 h; summary of the method: as §1
Mus musculus [10] = species on record: Mus musculus; test: Radioactivity uptake in the tumor was expressed as a percentage of the injected radioactive dose per gram of tissue (% ID/g) in B16/F1 Murine Melanoma-Bearing C57 Mice at 24 h; summary of the method: as §1
Mus musculus [11] = species on record: Mus musculus; test: Uptake Ratio of Tumor/blood (each in % ID/g) in B16/F1 Murine Melanoma-Bearing C57 Mice at 0.5 h; summary of the method: as §1
Mus musculus [12] = species on record: Mus musculus; test: Radioactivity uptake in the heart was expressed as a percentage of the injected radioactive dose per gram of tissue (% ID/g) in B16/F1 Murine Melanoma-Bearing C57 Mice at 0.5 h; summary of the method: as §1
Mus musculus [13] = species on record: Mus musculus; test: Uptake Ratio of Tumor/lungs (each in % ID/g) in B16/F1 Murine Melanoma-Bearing C57 Mice at 24 h; summary of the method: as §2
Mus musculus [14] = species on record: Mus musculus; test: Radioactivity uptake in the muscle was expressed as a percentage of the injected radioactive dose per gram of tissue (% ID/g) in B16/F1 Murine Melanoma-Bearing C57 Mice at 24 h; summary of the method: as §1
Mus musculus [15] = species on record: Mus musculus; test: Radioactivity uptake in the kidneys was expressed as a percentage of the injected radioactive dose per gram of tissue (% ID/g) in B16/F1 Murine Melanoma-Bearing C57 Mice at 2 h; conditions: Kidney; summary of the method: as §1
Mus musculus [16] = species on record: Mus musculus; test: Uptake Ratio of Tumor/muscle (each in % ID/g) in B16/F1 Murine Melanoma-Bearing C57 Mice at 0.5 h; conditions: Muscle tissue; summary of the method: as §2
Mus musculus [17] = species on record: Mus musculus; test: Radioactivity uptake in the lungs was expressed as a percentage of the injected radioactive dose per gram of tissue (% ID/g) in B16/F1 Murine Melanoma-Bearing C57 Mice at 4 h; conditions: Lung; summary of the method: as §1
Mus musculus [18] = species on record: Mus musculus; test: Radioactivity uptake in the spleen was expressed as a percentage of the injected radioactive dose per gram of tissue (% ID/g) in B16/F1 Murine Melanoma-Bearing C57 Mice at 2 h; summary of the method: as §1
Mus musculus [19] = species on record: Mus musculus; test: Radioactivity uptake in the pancreas was expressed as a percentage of the injected radioactive dose per gram of tissue (% ID/g) in B16/F1 Murine Melanoma-Bearing C57 Mice at 2 h; summary of the method: as §1
Mus musculus [20] = species on record: Mus musculus; test: Uptake Ratio of Tumor/lungs (each in % ID/g) in B16/F1 Murine Melanoma-Bearing C57 Mice at 2 h; summary of the method: as §2
Mus musculus [21] = species on record: Mus musculus; test: Radioactivity uptake in the spleen was expressed as a percentage of the injected radioactive dose per gram of tissue (% ID/g) in B16/F1 Murine Melanoma-Bearing C57 Mice at 24 h; summary of the method: as §1
Mus musculus [22] = species on record: Mus musculus; test: Radioactivity uptake in the lungs was expressed as a percentage of the injected radioactive dose per gram of tissue (% ID/g) in B16/F1 Murine Melanoma-Bearing C57 Mice at 24 h; conditions: Lung; summary of the method: as §1
Mus musculus [23] = species on record: Mus musculus; test: Radioactivity uptake in the muscle was expressed as a percentage of the injected radioactive dose per gram of tissue (% ID/g) in B16/F1 Murine Melanoma-Bearing C57 Mice at 4 h; summary of the method: as §1
Mus musculus [24] = species on record: Mus musculus; test: Radioactivity uptake in the kidneys was expressed as a percentage of the injected radioactive dose per gram of tissue (% ID/g) in B16/F1 Murine Melanoma-Bearing C57 Mice at 24 h; conditions: Kidney; summary of the method: as §1
Mus musculus [25] = species on record: Mus musculus; test: Uptake Ratio of Tumor/lungs (each in % ID/g) in B16/F1 Murine Melanoma-Bearing C57 Mice at 0.5 h; summary of the method: as §2
Mus musculus [26] = species on record: Mus musculus; test: Uptake Ratio of Tumor/liver (each in % ID/g) in B16/F1 Murine Melanoma-Bearing C57 Mice at 2 h; summary of the method: as §1
Mus musculus [27] = species on record: Mus musculus; test: Radioactivity uptake in the muscle was expressed as a percentage of the injected radioactive dose per gram of tissue (% ID/g) in B16/F1 Murine Melanoma-Bearing C57 Mice at 2 h; summary of the method: as §1
Mus musculus [28] = species on record: Mus musculus; test: Uptake Ratio of Tumor/kidneys (each in % ID/g) in B16/F1 Murine Melanoma-Bearing C57 Mice at 0.5 h; conditions: Kidney; summary of the method: as §1
Mus musculus [29] = species on record: Mus musculus; test: Uptake Ratio of Tumor/kidneys (each in % ID/g) in B16/F1 Murine Melanoma-Bearing C57 Mice at 4 h; conditions: Kidney; summary of the method: as §1
Mus musculus [30] = species on record: Mus musculus; test: Uptake Ratio of Tumor/blood (each in % ID/g) in B16/F1 Murine Melanoma-Bearing C57 Mice at 4 h; summary of the method: as §1
Mus musculus [31] = species on record: Mus musculus; test: Radioactivity uptake in the heart was expressed as a percentage of the injected radioactive dose per gram of tissue (% ID/g) in B16/F1 Murine Melanoma-Bearing C57 Mice at 2 h; summary of the method: as §1
Mus musculus [32] = species on record: Mus musculus; test: Radioactivity uptake in the lungs was expressed as a percentage of the injected radioactive dose per gram of tissue (% ID/g) in B16/F1 Murine Melanoma-Bearing C57 Mice at 2 h; conditions: Lung; summary of the method: as §1
Mus musculus [33] = species on record: Mus musculus; test: Radioactivity uptake in the liver was expressed as a percentage of the injected radioactive dose per gram of tissue (% ID/g) in B16/F1 Murine Melanoma-Bearing C57 Mice at 0.5 h; summary of the method: as §1

DOTA-ReCCEHdFRWCRPV-NH2
ID/g (Mus musculus [1]): 17.3%
Uptake ratio (Mus musculus [2]): 193
ID/g (Mus musculus [3]): 9.31%
ID/g (Mus musculus [4]): 0.36%
ID/g (Mus musculus [5]): 7.37%
ID/g (Mus musculus [6]): 17.4%
ID/g (Mus musculus [7]): 0.081%
ID/g (Mus musculus [8]): 0.3%
ID/g (Mus musculus [9]): 0.015%
ID/g (Mus musculus [10]): 8.19%
Uptake ratio (Mus musculus [11]): 9.7
ID/g (Mus musculus [12]): 0.76%
Uptake ratio (Mus musculus [13]): 43.7
ID/g (Mus musculus [14]): 0.14%
ID/g (Mus musculus [15]): 8.72%
Uptake ratio (Mus musculus [16]): 47.4
ID/g (Mus musculus [17]): 0.13%
ID/g (Mus musculus [18]): 0.27%
ID/g (Mus musculus [19]): 0.08%
Uptake ratio (Mus musculus [20]): 65.4
ID/g (Mus musculus [21]): 0.32%
ID/g (Mus musculus [22]): 0.24%
ID/g (Mus musculus [23]): 0.086%
ID/g (Mus musculus [24]): 5.64%
Uptake ratio (Mus musculus [25]): 11.1
Uptake ratio (Mus musculus [26]): 45.7
ID/g (Mus musculus [27]): 0.03%
Uptake ratio (Mus musculus [28]): 1.8
Uptake ratio (Mus musculus [29]): 2.5
Uptake ratio (Mus musculus [30]): 254
ID/g (Mus musculus [31]): 0.07%
ID/g (Mus musculus [32]): 0.3%
ID/g (Mus musculus [33]): 0.66%
